Results as given in ChEMBL document CHEMBL1145753, “Identification of a potent and selective 5-HT(6) antagonist: one-step synthesis of (E)-3-(benzenesulfonyl)-2- (methylsulfanyl)pyrido[1,2-a]pyrimidin-4-ylidenamine from 2-(benzenesulfonyl)-3,3-bis(methylsulfanyl)acrylonitrile” (J Med Chem, 2003).

Tests used:
[1] = target: 5-hydroxytryptamine receptor 6 (Homo sapiens, UniProt P50406); assay: Binding affinity towards 5-hydroxytryptamine 6 receptor using [3H]- LSD as radioligand
Summary of the method: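 Membranes from HEK293 cells expressing recombinant human 5-HT6 receptor. Displacement of [3H]LSD binding measured; IC50 derived.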

Cytochrome P450 3A4 [2] = target: T1, Cytochrome P450 3A4 (Homo sapiens, UniProt P08684); assay: Inhibition of recombinant human Cytochrome P450 3A4 with BFC; type: ADME
Summary of the method: (§1)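 Recombinant human CYP enzymes with fluorogenic substrates. CYP1A2: 3-cyano-7-ethoxycoumarin deethylation. CYP2C9: 7-methoxy-4-trifluoromethylcoumarin dealkylation. CYP2D6: 3-[2-(N,N-diethyl-N-methylamino)ethyl]-7-methoxy-4-methylcoumarin demethylation. CYP3A4: benzoylresorufin or 7-benzyloxy-4-trifluoromethylcoumarin dealkylation, tested separately. IC50 for metabolism inhibition reported as mean ± SEM (n = 7).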

Cytochrome P450 1A2 = target: T2, Cytochrome P450 1A2 (Homo sapiens, UniProt P05177); assay: Inhibition of recombinant human Cytochrome P450 1A2; type: ADME; summary of the method: as §1
T2 sequence (P05177 whole entry): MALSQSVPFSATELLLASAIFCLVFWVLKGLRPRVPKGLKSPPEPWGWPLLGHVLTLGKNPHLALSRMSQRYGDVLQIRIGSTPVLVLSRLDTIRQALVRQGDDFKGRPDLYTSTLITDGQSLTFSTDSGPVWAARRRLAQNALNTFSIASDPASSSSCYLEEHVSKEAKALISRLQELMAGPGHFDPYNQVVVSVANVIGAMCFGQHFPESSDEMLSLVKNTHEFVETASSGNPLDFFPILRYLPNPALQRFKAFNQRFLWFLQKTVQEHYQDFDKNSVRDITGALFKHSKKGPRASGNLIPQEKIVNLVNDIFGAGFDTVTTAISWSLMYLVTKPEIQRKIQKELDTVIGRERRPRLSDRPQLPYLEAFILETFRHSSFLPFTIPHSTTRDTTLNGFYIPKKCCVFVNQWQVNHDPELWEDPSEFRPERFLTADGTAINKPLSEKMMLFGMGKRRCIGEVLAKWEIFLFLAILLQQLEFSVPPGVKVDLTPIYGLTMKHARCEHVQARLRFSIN

Cytochrome P450 2C9 = Cytochrome P450 2C9 (Homo sapiens, UniProt P11712); assay: Inhibition of recombinant human Cytochrome P450 2C9; type: ADME; summary of the method: as §1
[3] = target: Cytochrome P450 2C19 (Homo sapiens) (UniProt P33261); assay: Inhibition of recombinant human Cytochrome P450 2C19
Cytochrome P450 2D6 = Cytochrome P450 2D6 (Homo sapiens, UniProt P10635); assay: Inhibition of recombinant human Cytochrome P450 2D6; type: ADME; summary of the method: as §1
[4] = Apparent dissociation constant was determined
Summary of the method: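 Human 5-HT6 receptor expressed in HEK293 cells with coexpressed Gα15, read out as 5-HT-stimulated Ca2+ mobilization. 5-HT EC50 was measured without antagonist and with increasing antagonist concentrations. Dose ratio is EC50 with antagonist divided by EC50 for 5-HT alone. Schild plot of log(dose ratio − 1) vs −log[antagonist]. Triplicate points; experiment repeated at least twice.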

Cytochrome P450 3A4 [5] = target: T1, Cytochrome P450 3A4; assay: Inhibition of recombinant human Cytochrome P450 3A4 with BzRes; type: ADME; summary of the method: as §1

Sequence of 5-hydroxytryptamine receptor 6 (P50406 whole entry): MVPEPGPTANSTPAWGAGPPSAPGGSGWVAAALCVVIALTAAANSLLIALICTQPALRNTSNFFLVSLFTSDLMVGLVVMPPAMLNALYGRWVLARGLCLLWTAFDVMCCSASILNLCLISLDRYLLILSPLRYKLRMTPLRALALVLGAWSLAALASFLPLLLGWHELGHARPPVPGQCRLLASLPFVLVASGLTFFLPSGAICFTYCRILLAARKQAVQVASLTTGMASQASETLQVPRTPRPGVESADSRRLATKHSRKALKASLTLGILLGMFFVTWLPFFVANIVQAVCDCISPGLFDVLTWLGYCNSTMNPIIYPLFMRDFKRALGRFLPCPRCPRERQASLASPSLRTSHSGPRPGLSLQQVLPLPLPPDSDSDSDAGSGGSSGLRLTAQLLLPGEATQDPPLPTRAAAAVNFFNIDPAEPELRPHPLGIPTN
T1 sequence (P08684 whole entry): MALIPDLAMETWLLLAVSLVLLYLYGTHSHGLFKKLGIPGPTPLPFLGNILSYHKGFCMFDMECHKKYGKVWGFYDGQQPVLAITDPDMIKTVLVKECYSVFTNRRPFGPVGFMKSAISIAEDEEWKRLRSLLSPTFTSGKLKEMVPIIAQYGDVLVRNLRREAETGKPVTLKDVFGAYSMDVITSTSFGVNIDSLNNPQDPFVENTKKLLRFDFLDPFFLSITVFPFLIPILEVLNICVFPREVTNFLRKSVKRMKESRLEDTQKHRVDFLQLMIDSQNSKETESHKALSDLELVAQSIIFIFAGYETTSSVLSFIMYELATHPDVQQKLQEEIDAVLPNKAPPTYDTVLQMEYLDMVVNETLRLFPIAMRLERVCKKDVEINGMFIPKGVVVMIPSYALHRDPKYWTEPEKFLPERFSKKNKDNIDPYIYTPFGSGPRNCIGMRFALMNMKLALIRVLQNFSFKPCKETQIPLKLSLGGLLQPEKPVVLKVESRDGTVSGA
Sequence of Cytochrome P450 2C19 (Homo sapiens) (P33261 whole entry, looked up): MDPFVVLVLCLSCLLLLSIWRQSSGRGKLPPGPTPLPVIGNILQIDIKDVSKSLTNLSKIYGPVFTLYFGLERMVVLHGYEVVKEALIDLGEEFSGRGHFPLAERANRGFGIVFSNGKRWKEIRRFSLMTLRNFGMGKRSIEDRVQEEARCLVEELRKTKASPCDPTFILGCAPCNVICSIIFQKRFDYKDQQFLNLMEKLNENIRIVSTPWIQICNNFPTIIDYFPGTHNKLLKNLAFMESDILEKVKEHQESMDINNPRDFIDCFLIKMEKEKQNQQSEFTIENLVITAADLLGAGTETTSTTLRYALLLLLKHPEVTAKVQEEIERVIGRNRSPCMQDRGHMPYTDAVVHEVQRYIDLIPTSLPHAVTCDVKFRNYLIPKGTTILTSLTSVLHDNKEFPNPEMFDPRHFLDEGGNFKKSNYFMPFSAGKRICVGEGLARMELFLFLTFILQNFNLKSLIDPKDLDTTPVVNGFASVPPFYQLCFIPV
Sequence of Cytochrome P450 2C9 (P11712 whole entry): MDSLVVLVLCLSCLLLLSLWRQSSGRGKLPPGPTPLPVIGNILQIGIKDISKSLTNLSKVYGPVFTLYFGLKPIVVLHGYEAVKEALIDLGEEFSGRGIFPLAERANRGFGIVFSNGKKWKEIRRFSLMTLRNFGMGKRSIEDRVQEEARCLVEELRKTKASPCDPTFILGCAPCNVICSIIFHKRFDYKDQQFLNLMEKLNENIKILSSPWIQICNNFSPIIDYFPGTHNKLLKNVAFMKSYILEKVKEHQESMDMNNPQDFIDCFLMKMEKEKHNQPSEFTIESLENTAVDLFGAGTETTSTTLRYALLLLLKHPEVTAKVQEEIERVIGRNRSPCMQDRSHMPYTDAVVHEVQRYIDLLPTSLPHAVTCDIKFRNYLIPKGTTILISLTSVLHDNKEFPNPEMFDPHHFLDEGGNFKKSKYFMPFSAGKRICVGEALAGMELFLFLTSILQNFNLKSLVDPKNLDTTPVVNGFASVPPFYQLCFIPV
Sequence of Cytochrome P450 2D6 (P10635 whole entry): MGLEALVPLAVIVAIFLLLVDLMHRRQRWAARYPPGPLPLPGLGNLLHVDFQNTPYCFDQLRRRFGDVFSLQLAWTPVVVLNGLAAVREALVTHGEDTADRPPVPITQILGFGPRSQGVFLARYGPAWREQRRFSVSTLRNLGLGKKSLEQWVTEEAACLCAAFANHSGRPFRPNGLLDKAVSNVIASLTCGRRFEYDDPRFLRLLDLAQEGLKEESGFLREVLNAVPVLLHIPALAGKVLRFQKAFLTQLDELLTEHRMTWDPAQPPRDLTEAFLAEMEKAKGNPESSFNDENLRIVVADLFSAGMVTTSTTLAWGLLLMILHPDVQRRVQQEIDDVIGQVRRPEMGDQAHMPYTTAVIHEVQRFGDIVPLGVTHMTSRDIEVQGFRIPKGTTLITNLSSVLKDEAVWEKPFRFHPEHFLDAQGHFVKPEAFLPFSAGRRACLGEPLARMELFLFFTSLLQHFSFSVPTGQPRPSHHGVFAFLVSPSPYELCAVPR

SMILES	IC50 [1]	other results
CCc1ccn2c(=N)c(S(=O)(=O)c3ccccc3)c(SC)nc2c1	70.1 nM	
N#C/C(=C\Nc1ccccn1)S(=O)(=O)c1ccccc1	524 nM	
CSc1nc2c(Br)cc(C)cn2c(=N)c1S(=O)(=O)c1ccccc1	269 nM	
CSc1nc2c3ccccc3ccn2c(=N)c1S(=O)(=O)c1ccccc1	68.9 nM	
CSc1nc2ccccn2c(=N)c1S(=O)(=O)c1ccccc1	4 nM	IC50 (Cytochrome P450 3A4 [2]): > 40000 nM; IC50 (Cytochrome P450 1A2): > 40000 nM; IC50 (Cytochrome P450 2C9): 24200 nM; IC50 [3]: 860 nM; IC50 (Cytochrome P450 2D6): > 40000 nM; Kd [4]: 4.7 nM; IC50 (Cytochrome P450 3A4 [5]): > 40000 nM
CCCS(=O)(=O)c1c(SC)nc2ccccn2c1=N	3580 nM	
CSc1nc2ccc(F)cn2c(=N)c1S(=O)(=O)c1ccccc1	87.6 nM	
CSc1nc2ccccn2c(=N)c1S(=O)(=O)c1ccc2ccccc2c1	79.2 nM	
CNc1cc(NS(=O)(=O)c2ccc(N)cc2)nc(NC)n1	26.3 nM	
